# Source: ChEMBL document CHEMBL1157581, “Synthesis, metabolism and in vitro cytotoxicity studies on novel lavendamycin antitumor agents” (Bioorg Med Chem, 2010)
# Activity calls are given as the source filed them. No cut-off for these calls is given here.
# Assays:
# A549 [1] = test: Suppression of clonogenic survival of human A549 cells at <100 nM; assay type: functional, cell-based
# BE [2] = test: Cytotoxicity against NQO1 deficient human BE cells after 3 to 5 days by MTT assay; assay type: functional, cell-based
# How it was run: (§1)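 BE colon adenocarcinoma cells and NQO1-transfected BE-NQ cells (337 nmol/min/mg protein, DCPIP) in MEM with 10% FBS, 37 °C, 5% CO2. Seeded 10,000 cells/mL, attached 16 h, exposed 2 h, then washed out into fresh medium for 3–5 days. MTT 50 µg, 4 h, formazan in DMSO, A560; IC50 from semi-log plots of percent control.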
# BE [3] = test: Selectivity index, ratio of IC50 for NQO1 deficient human BE cells to IC50 for human BE cells expressing human NQO1
# [4] = molecular target: NAD(P)H dehydrogenase [quinone] 1 (Homo sapiens) (UniProt P15559); test: Activity of human NQO1 assessed as initial rate of compound reduction per mg of protein at 25 uM in presence of NADH by cytochrome c reduction assay
# How it was run: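 Recombinant human NQO1 (0.1–3 µg) with cytochrome c 70 µM as terminal electron acceptor, NADH 1 mM, substrate 25 µM in 25 mM Tris-HCl pH 7.4 containing 0.7 mg/mL BSA and 0.1% Tween-20, room temperature, started with NADH. A550 followed; initial rate from linear 0–30 s segment, ε 21.1 mM⁻¹ cm⁻¹, µmol cytochrome c/min/mg NQO1; at least triplicate.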
# BE [5] = test: Cytotoxicity against human BE cells expressing human NQO1 after 3 to 5 days by MTT assay; assay type: functional, cell-based; how it was run: as §1
# A549 [6] = test: Inhibition of clonogenic survival of human A549 cells at 100 nM; assay type: functional
# BE [7] = test: Selectivity index, ratio of IC50 for human BE cells expressing human NQO1 to IC50 for NQO1 deficient human BE cells; assay type: functional
# NAD(P)H dehydrogenase [quinone] 1 (Homo sapiens), sequence (P15559 whole entry): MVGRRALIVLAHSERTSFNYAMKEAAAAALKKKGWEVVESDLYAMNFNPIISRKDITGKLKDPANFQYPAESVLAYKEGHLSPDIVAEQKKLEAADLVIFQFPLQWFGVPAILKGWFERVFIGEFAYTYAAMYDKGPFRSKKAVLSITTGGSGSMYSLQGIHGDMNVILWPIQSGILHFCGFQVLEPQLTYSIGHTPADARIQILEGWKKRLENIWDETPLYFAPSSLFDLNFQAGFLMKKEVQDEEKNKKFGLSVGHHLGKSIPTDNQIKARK
Compound,inhibition (A549 [1]),IC50 (BE [2]),Ratio IC50 (BE [3]),Activity [4],IC50 (BE [5]),inhibition at 0.1 µM (A549 [6]),Ratio IC50 (BE [7])
COC(=O)c1[nH]c(-c2ccc3c(n2)C(=O)C(NC(C)=O)=CC3=O)c2nc3ccccc3c-2c1C,Active,,,,,,
NC1=CC(=O)c2ccc(-c3nc(C(=O)N4CCOCC4)cc4c3[nH]c3ccccc34)nc2C1=O,,18 µM,9,103 µmol/min,2 µM,,
COC(=O)c1nc(-c2ccc3c(n2)C(=O)C(N)=C(OC)C3=O)c2[nH]c3ccccc3c2c1C,Active,,,,,,
CC(=O)NC1=CC(=O)c2ccc(-c3nc(C(=O)NCC(O)CO)cc4c3[nH]c3ccccc34)nc2C1=O (stereo not given),,> 50 µM,>2.8,36 µmol/min,18 µM,,
CCOC(=O)c1cc2c([nH]c3ccccc32)c(-c2ccc3c(n2)C(=O)C(N)=C(Cl)C3=O)n1,,> 50 µM,,6.9 µmol/min,> 50 µM,,
NC(=O)c1cc2c([nH]c3ccccc32)c(-c2ccc3c(n2)C(=O)C(NC(=O)CCl)=CC3=O)n1,,12 µM,2.1,13 µmol/min,5.8 µM,,
N=C1C=C(O)c2ccc(-c3nc(C(N)=O)cc4c3[nH]c3ccccc34)nc2C1=O,,,,,,100%,
COC(=O)c1cc2c([nH]c3ccccc32)c(-c2ccc3c(n2)C(=O)C(NC=O)=CC3=O)n1,,14 µM,1.4,20 µmol/min,10 µM,,
O=C(CCl)NC1=CC(=O)c2ccc(-c3nc(C(=O)N4CCCC4)cc4c3[nH]c3ccccc34)nc2C1=O,,8 µM,2.7,34 µmol/min,3 µM,,
COC(=O)c1cc2c([nH]c3ccccc32)c(-c2ccc3c(n2)C(=O)C(NC(=O)C(C)C)=CC3=O)n1,,> 50 µM,,0.04 µmol/min,> 50 µM,,
COC(=O)c1nc(-c2ccc3c(n2)C(=O)C(NC(=O)c2ccco2)=CC3=O)c2[nH]c3ccccc3c2c1C,,> 50 µM,,5.8 µmol/min,> 50 µM,,
CCC(C)OC(=O)c1cc2c([nH]c3ccccc32)c(-c2ccc3c(n2)C(=O)C(NC(C)=O)=CC3=O)n1 (stereo not given),,33 µM,,3.9 µmol/min,40 µM,,0.8
COC(=O)c1nc(-c2ccc3c(n2)C(=O)C(N)=CC3=O)c2[nH]c3ccc(O)cc3c2c1C,,14 µM,2.5,31 µmol/min,5.7 µM,,
CCCOC(=O)c1cc2c([nH]c3ccccc32)c(-c2ccc3c(n2)C(=O)C(NC(C)=O)=CC3=O)n1,,3.2 µM,1.3,6.8 µmol/min,2.4 µM,,
COC(=O)c1cc2c([nH]c3ccccc32)c(-c2ccc3c(n2)C(=O)C(NC(C)=O)=CC3=O)n1,Active,,,,,,
CC(C)CCOC(=O)c1cc2c([nH]c3ccc(O)cc32)c(-c2ccc3c(n2)C(=O)C(N)=CC3=O)n1,,> 50 µM,,2.9 µmol/min,> 50 µM,,
CC(=O)NC1=CC(=O)c2ccc(-c3nc(C(=O)NCCO)cc4c3[nH]c3ccccc34)nc2C1=O,,> 50 µM,,2.2 µmol/min,> 50 µM,,
CC(=O)NC1=CC(=O)c2ccc(-c3nc(C(=O)N4CCN(Cc5ccccc5)CC4)cc4c3[nH]c3ccccc34)nc2C1=O,,6.5 µM,0.7,8.7 µmol/min,9.8 µM,,
CCOC(=O)c1cc2c([nH]c3ccc(O)cc32)c(-c2ccc3c(n2)C(=O)C(NC(C)=O)=CC3=O)n1,,4 µM,0.8,21 µmol/min,4.8 µM,,
NC1=CC(=O)c2ccc(-c3nc(C(=O)NCCO)cc4c3[nH]c3ccccc34)nc2C1=O,,1.1 µM,1,26 µmol/min,1.1 µM,,
CC(=O)NC1=CC(=O)c2ccc(-c3nc(C(=O)N4CCCC4)cc4c3[nH]c3ccccc34)nc2C1=O,,13 µM,2.1,43 µmol/min,6.2 µM,,
NC1=CC(=O)c2ccc(-c3nc(C(=O)N4CCCC4)cc4c3[nH]c3ccccc34)nc2C1=O,,> 50 µM,>1.1,35 µmol/min,45 µM,,
CCCCOC(=O)c1cc2c([nH]c3ccccc32)c(-c2ccc3c(n2)C(=O)C(NC(=O)CCC(=O)O)=CC3=O)n1,,12 µM,1.6,5.2 µmol/min,7.6 µM,,
CCOC(=O)c1cc2c([nH]c3ccccc32)c(-c2ccc3c(n2)C(=O)C(NC(C)=O)=CC3=O)n1,,13 µM,1.3,3.6 µmol/min,10 µM,,
COC(=O)c1[nH]c(-c2ccc3c(n2)C(=O)C(=N)C(Cl)=C3O)c2nc3ccccc3c-2c1C,Active,,,,,70%,
COC(=O)c1cc2c([nH]c3ccccc32)c(-c2ccc3c(n2)C(=O)C(N)=CC3=O)n1,,45 µM,2,28 µmol/min,22 µM,,
